Data set [1] is described as follows: Inhibition of Escherichia coli DHFR preincubated with NADPH for 3 mins followed by compound addition for 7 mins under dark condition by colorimetric assay. A digest of the protocol: (§1)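 In-house E. coli DHFR expressed in BL21(DE3) and Ni-NTA purified. Enzyme (~20 ng) preincubated with 60 μM NADPH, then with inhibitor at 10^-5 to 10^-12 M final, 1% DMSO. Dark samples heat-adapted to the trans isomer; irradiated samples brought to PSS at 100 μM for 15–45 min. Reaction started with 15 μM dihydrofolate, A340 followed every 5 s for 300 s at 25 °C. Triplicates; activity taken relative to a DMSO control; IC50 from nonlinear regression.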

A short description of data set [2]: Inhibition of Escherichia coli DHFR irradiated with 390 nm light preincubated with NADPH for 3 mins followed by compound addition for 7 mins by colorimetric assay. A digest of the protocol:
as §1

A short description of data set [3]: Half life of compound. Format: physicochemical. The method in brief:
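Metastable-isomer thermal relaxation tracked as recovery of the π–π* band under stirring, at 25 °C in DMSO or eDHFR assay buffer, or at 37 °C in 10 mM Tris-HCl pH 7.0. Fitted to a first-order exponential.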

Data set [4] deals with Escherichia coli. Put plainly: Antibacterial activity against Escherichia coli CS1562 assessed as reduction in bacterial growth irradiated with 355 nm light measured after 24 hrs by plate reader method. Format: functional. The settings on record: CS1562, light or radiation study. The method in brief: (§2)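 E. coli CS1562 grown overnight at 37 °C in LB with tetracycline (10 μg/mL), then diluted to 0.002 OD600. Compound serial dilutions made in DMSO and diluted 25-fold in LB. Irradiated set exposed to 355 nm for 30 min before adding cells; dark set not irradiated. Triplicates grown overnight at 37 °C with OD600 read every 10 min, background-corrected to t=0.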

Data set [5] relates to Escherichia coli. Put plainly: Antibacterial activity against Escherichia coli CS1562 assessed as reduction in bacterial growth under dark condition measured after 24 hrs by plate reader method. Format: functional. A digest of the protocol:
as §2

In data set [6] the test system is Escherichia coli. Put plainly: Antibacterial activity against Escherichia coli CS1562 assessed as reduction in bacterial growth at 20 uM measured after 24 hrs under dark condition by plate reader method. Format: functional, organism-based. A digest of the protocol:
as §2

The subject of data set [7] is Escherichia coli. Put plainly: Antibacterial activity against Escherichia coli CS1562 assessed as reduction in bacterial growth at 20 uM irradiated with 355 nm light measured after 24 hrs by plate reader method. Format: functional, organism-based. A digest of the protocol: as §2

Values after ≈ are worked out from the molar mass of the structure shown. Active and inactive are the calls of the source.

For `Nc1ncc(/N=N/c2ccccc2)c(N)n1`, the concentration for half-maximal inhibition (IC50) in data set [1] and in data set [2] was over 10 µM throughout. Also, the half-life (in general, the time needed for the level to fall by half in the phase considered) in data set [3] was 10 s.
Turning to `Nc1ncc(C#Cc2ccc(/N=N/c3ccccc3)cc2)c(N)n1`, the 50% inhibitory concentration (IC50) in data set [1] and in data set [2] was over 10 µM each time.
With `COc1cc(Cc2cnc(N)nc2N)cc(OC)c1OCc1cc(Cl)c(/N=N/c2c(Cl)cccc2Cl)c(Cl)c1`, the MIC (in general, the lowest concentration that inhibits growth of the organism) in data set [4] was 10 µM (≈ 6.08 µg/mL); in data set [5], over 80 µM.
The matching figures for `COc1ccc(/N=N/c2ccc(COc3c(OC)cc(Cc4cnc(N)nc4N)cc3OC)cc2)cc1`: 10 µM (≈ 5.01 µg/mL) and 20 µM (≈ 10 µg/mL).
With `COc1cc(Cc2cnc(N)nc2N)cc(OC)c1OCc1cc(F)c(/N=N/c2c(F)cccc2F)c(F)c1`, the minimal inhibitory concentration (MIC) in data set [4] was found to be 5 µM (≈ 2.71 µg/mL); in data set [5] it was 10 µM (≈ 5.42 µg/mL).
For `Nc1ncc(-c2ccc(/N=N/c3ccccc3)cc2)c(N)n1`, the concentration for half-maximal inhibition (IC50) in data set [1] and in data set [2] was over 10 µM throughout.
Take `COC(C)(C#Cc1cnc(N)nc1N)c1ccc(/N=N/c2cccc(C(=O)O)c2)cc1` (stereo not given): the outcome in data set [6] and in data set [7] was Active.

(Values after ChEMBL document CHEMBL5154785, “Hypothesis-Driven, Structure-Based Design in Photopharmacology: The Case of eDHFR Inhibitors” (J Med Chem, 2022).)
